Measurements from ChEMBL document CHEMBL1240313, “A clinical drug library screen identifies astemizole as an antimalarial agent” (Nat Chem Biol, 2006).
pIC50: −log10 of the molar value. Activity calls are given as the source filed them. No cut-off for these calls is given here.

Columns and labels:
Heme [1] = assay: Inhibition of heme crystallization after 16 hrs
Summary of the method: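 Heme crystal extension was seeded with 2.5 nmol heme crystal and run with 50 µM heme in 0.1 M ammonium acetate, pH 4.8, at 37°C for 16 h. Crystal extension was quantified by the differential solubility of free versus crystalline heme in 0.15 M sodium bicarbonate. IC50 came from a four-parameter logistic fit and is given as mean ± s.e.m. of triplicate experiments.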

Heme [2] = assay: Displacement of [3H]astemizole from free heme crystal at 15 uM after 16 hrs by scintillation counting
Summary of the method: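 [3H]-astemizole (27 Ci/mmol) was incubated in triplicate with a 5 nmol heme crystal seed and 50 µM heme in 0.1 M ammonium acetate, pH 4.8, for 16 h at 37°C. Crystal was pelleted, sonicated, and spun through 1.7 M sucrose at 200,000 × g. The pellet was decrystallized in 50 mM NaOH/2% SDS and counted by scintillation.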

Plasmodium falciparum [3] = assay: Antimalarial activity against Plasmodium falciparum 3D7 assessed as inhibition of parasite growth after 48 to 96 hrs by [3H]hypoxanthine incorporation assay; format: functional, organism-based
Summary of the method: (§1)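 Synchronized ring-stage parasites in RPMI 1640 with 10% human serum, 0.2% parasitemia and 2-4% hematocrit, were exposed to drug for 48 or 96 h with [3H]-hypoxanthine. Growth was read as radioactive incorporation. IC50 came from a four-parameter logistic fit and is given as mean ± s.e.m. of triplicate experiments.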

[4] = Oral bioavailability in human; format: ADME, organism-based; conditions: in vivo, read-out: Activity
Plasmodium vinckei [5] = assay: Antimalarial activity against chloroquine-sensitive Plasmodium vinckei infected in mice (Mus musculus) assessed as complete cure from parasite infection at 15 mg/m'2, intraperitoneally qd for 4 days administered 2 hrs post infection measured on day 5; format: functional
Summary of the method: (§2)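 Male C57/BL6 mice (5-6 weeks, 25 ± 2 g) were infected with the P. vinckei Rhodain strain and assessed by the 4-d parasite suppression test. Astemizole tartrate or acetate, or an equal volume of vehicle, was given intraperitoneally or per os. Parasitemia is reported as mean ± s.e.m. Cure meant survival to 30 days post infection with parasitemia cleared and no recrudescence over the next 30 days. Two-tailed Student's t-test was used.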

Plasma = assay: Metabolic stability in human plasma assessed as desmethylastemizole half life; format: ADME, cell-free
Plasmodium falciparum [6] = assay: Antimalarial activity against Plasmodium falciparum ItG assessed as inhibition of parasite growth after 48 to 96 hrs by [3H]hypoxanthine incorporation assay; format: functional, organism-based; summary of the method: as §1
Plasmodium vinckei [7] = assay: Antimalarial activity against chloroquine-sensitive Plasmodium vinckei infected in mice (Mus musculus) assessed as reduction in parasitemia at 15 mg/m'2, intraperitoneally […]; format: functional
Plasmodium yoelii [8] = assay: Antimalarial activity against chloroquine-sensitive Plasmodium yoelii 17X infected in mice (Mus musculus) assessed as reduction in parasitaemia at 15 mg/m'2, […] administered 2 hrs post infection […]; format: functional
Plasmodium yoelii [9] = assay: Antimalarial activity against chloroquine-sensitive Plasmodium yoelii 17X infected in mice (Mus musculus) assessed as complete cure from parasite infection at 15 mg/m'2, intraperitoneal daily for 4 days administered 2 hrs post infection measured on day 5; format: functional, organism-based
Summary of the method: (§3)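 P. yoelii 17X lethal strain was used in male C57/BL6 mice (5-6 weeks, 25 ± 2 g), assessed by the 4-d suppression test. Drug or an equal volume of vehicle was given intraperitoneally or per os. Parasitemia is reported as mean ± s.e.m. Cure meant survival to day 30 with cleared parasitemia and no recrudescence over a further 30 days. Two-tailed t-test was used.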

Plasmodium falciparum [10] = assay: Antimalarial activity against Plasmodium falciparum Dd2 assessed as inhibition of parasite growth after 48 to 96 hrs by [3H]hypoxanthine incorporation assay; format: functional, organism-based; summary of the method: as §1
[11] = Drug level in Plasmodium falciparum Dd2 infected erythrocyte lysate at 1.5 uCi after 20 hrs; format: ADME, cell-based
[12] = Drug level in chloroquine-sensitive Plasmodium falciparum 3D7 lysate at 1.5 uCi after 20 hrs; format: ADME; conditions: plasmodium falciparum 3d7, 20 h
[13] = Drug level in Plasmodium falciparum 3D7 infected erythrocyte lysate at 1.5 uCi after 20 hrs; format: ADME, cell-based
[14] = Drug level in chloroquine-sensitive Plasmodium falciparum 3D7 culture at 1.5 uCi after 20 hrs; format: ADME; conditions: plasmodium falciparum 3d7, 20 h
[15] = Drug level in hemozoin of Plasmodium falciparum Dd2 at 1.5 uCi after 20 hrs; format: ADME; conditions: plasmodium falciparum dd2, 20 h
Summary of the method: (§4)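 Duplicate 12 mL ring-stage cultures at 5% parasitemia were incubated with 1.5 µCi [3H]-astemizole for 20 h. Erythrocytes were harvested at the trophozoite stage and washed. Hemozoin was extracted by hypotonic lysis and purified by sucrose-cushion ultracentrifugation, then decrystallized in NaOH/SDS and counted by scintillation.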

[16] = Drug level in chloroquine-resistant Plasmodium falciparum Dd2 lysate at 1.5 uCi after 20 hrs; format: ADME; conditions: plasmodium falciparum dd2, 20 h
Summary of the method: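 Duplicate 12 mL ring-synchronized cultures (RPMI 1640, 10% human serum; 5% parasitemia) incubated 20 h with 1.5 µCi tritiated drug. Trophozoite-stage erythrocytes harvested and washed once. Hemozoin released by hypotonic lysis, then pelleted through 1.7 M sucrose/50 mM Tris-HCl pH 8.0 at 200,000 × g for 15 min. Pellet decrystallized in 50 mM NaOH, 2% SDS; radioactivity read by scintillation counting.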

[17] = Drug level in chloroquine-sensitive Plasmodium falciparum Dd2 culture at 1.5 uCi after 20 hrs; format: ADME; conditions: plasmodium falciparum dd2, 20 h
[18] = Drug level in hemozoin of Plasmodium falciparum 3D7 at 1.5 uCi after 20 hrs; format: ADME; conditions: plasmodium falciparum 3d7, 20 h; summary of the method: as §4
Plasmodium falciparum [19] = assay: Antiplasmodial activity against Plasmodium falciparum infected in erythrocytes assessed as stabilization of free heme at 0.05 uCi after 16 hrs by scintillation counting; format: functional, organism-based; conditions: tested as the 3H-labelled form
Heme [20] = assay: Inhibition of heme crystallization at 7.5 uM after 24 hrs at pH 5.2 - 5.6
Plasmodium vinckei [21] = assay: Antimalarial activity against chloroquine-sensitive Plasmodium vinckei infected in mice (Mus musculus) assessed as reduction in parasitemia at 30 mg/m'2, intraperitoneally […]; format: functional
Plasmodium vinckei [22] = assay: Antimalarial activity against chloroquine-sensitive Plasmodium vinckei infected in mice (Mus musculus) assessed as complete cure from parasite infection at 300 mg/m'2, perorally qd for 4 days administered 2 hrs post infection measured on day 4; format: functional; summary of the method: as §2
Plasmodium yoelii [23] = assay: Antimalarial activity against chloroquine-sensitive Plasmodium yoelii 17X infected in mice (Mus musculus) assessed as complete cure from parasite infection at 300 mg/m'2, perorally daily for 4 days administered 2 hrs post infection measured on day 4; format: functional, organism-based; summary of the method: as §3
Plasmodium vinckei [24] = assay: Antimalarial activity against chloroquine-sensitive Plasmodium vinckei infected in mice (Mus musculus) assessed as complete cure from parasite infection at 30 mg/m'2, intraperitoneally qd for 4 days administered 2 hrs post infection measured on day 5; format: functional; summary of the method: as §2

In the case of `CCN(CC)CCCC(C)Nc1c2ccc(Cl)cc2nc2ccc(OC)cc12` (stereo unspecified), the inhibition (Heme [1]) was “Active” and the Activity (Heme [2]) was “Active”.
For `Oc1ccc(CCN2CCC(Nc3nc4ccccc4n3Cc3ccc(F)cc3)CC2)cc1` [DESMETHEYLASTEMIZOLE], the pIC50 (Plasmodium falciparum [3]) was 6.93, the bioavailability [4] was 95% and the Activity (Plasmodium vinckei [5]) was “inactive”. The t1/2 (Plasma) was 7 days, the pIC50 (Plasmodium falciparum [6]) was 7.25 and the “inhibition (INH)” value (Plasmodium vinckei [7]) was “<=81%”. The pIC50 (Heme [1]) was 5.09, the “inhibition (INH)” value (Plasmodium yoelii [8]) was 40% and the Activity (Plasmodium yoelii [9]) was “inactive”. It also gave a pIC50 (Plasmodium falciparum [10]) of 6.97.
In the case of `[3H]C([3H])([3H])Oc1ccc(CCN2CCC(Nc3nc4ccccc4n3Cc3ccc(F)cc3)CC2)cc1` [[3H]-ASTEMIZOLE], the Drug uptake [11] was 144 cpm/uL, the Drug uptake [12] was 2105 cpm/uL and the Drug uptake [13] was 179 cpm/uL. It also gave a Drug uptake [14] of 20.9 cpm/uL, a Drug uptake [15] of 21389 cpm/uL and a Drug uptake [16] of 2598 cpm/uL. It also gave a Drug uptake [17] of 17.9 cpm/uL and a Drug uptake [18] of 19656 cpm/uL.
With `CCN(CC)CCCC(C)Nc1ccnc2cc(Cl)ccc12` (stereo unspecified) the Activity (Plasmodium falciparum [19]) was “Active”, the inhibition (Heme [20]; tested as the 3H-labelled form) was “Active” and the Activity (Heme [2]; tested as the 3H-labelled form) was “inactive”.
With `OC(c1cc(C(F)(F)F)nc2c(C(F)(F)F)cccc12)C1CCCCN1` (stereo unspecified) the inhibition (Heme [1]) was “inactive” and the Activity (Heme [2]) was “inactive”.
With `CC1(C)S[C@@H]2[C@H](NC(=O)[C@H](N)c3ccccc3)C(=O)N2[C@H]1C(=O)O` the inhibition (Heme [1]) was “inactive” and the Activity (Heme [2]) was “inactive”.
In the case of `C=C[C@H]1CN2CC[C@H]1C[C@H]2[C@H](O)c1ccnc2ccc(OC)cc12`, the inhibition (Heme [1]) was “inactive” and the Activity (Heme [2]) was “inactive”.
For `COc1ccc(CCN2CCC(Nc3nc4ccccc4n3Cc3ccc(F)cc3)CC2)cc1` [ASTEMIZOLE], the Activity (Plasmodium falciparum [19]) was “Active”, the “inhibition (INH)” value (Plasmodium vinckei [21]) was 80% and the pIC50 (Plasmodium falciparum [3]) was 6.64. For the same molecule, the Activity (Plasmodium vinckei [22]) was “Active”, the pIC50 (Plasmodium falciparum [6]) was 6.13 and the inhibition (Heme [20]) was “Active”. The Activity (Plasmodium yoelii [23]) was “Active”, the pIC50 (Heme [1]) was 4.91 and the Activity (Plasmodium vinckei [24]) was “inactive”. The “inhibition (INH)” value (Plasmodium yoelii [8]) was 44%, the Activity (Plasmodium yoelii [9]) was “inactive” and the pIC50 (Plasmodium falciparum [10]) was 6.34.
`[3H]c1nc2c([3H])c(Cl)c([3H])c([3H])c2c(N([3H])C([3H])(C([3H])([3H])[3H])C([3H])([3H])C([3H])([3H])C([3H])([3H])N(C([3H])([3H])C([3H])([3H])[3H])C([3H])([3H])C([3H])([3H])[3H])c1[3H]` (stereo unspecified) [[3H]-CHLOROQUINE] showed a pIC50 (Heme [1]) of 5.24.
With `C[C@@H]1CC[C@H]2[C@@H](C)C(=O)O[C@@H]3O[C@@]4(C)CC[C@@H]1[C@]32OO4` the inhibition (Heme [1]) was “inactive” and the Activity (Heme [2]) was “inactive”.
With `COc1ccc(CCN(C)CCCC(C#N)(c2ccc(OC)c(OC)c2)C(C)C)cc1OC` (stereo unspecified) the inhibition (Heme [1]) was “inactive” and the Activity (Heme [2]) was “inactive”.
For `C=C[C@H]1CN2CC[C@H]1C[C@@H]2[C@@H](O)c1ccnc2ccc(OC)cc12`, the inhibition (Heme [1]) was “Active” and the Activity (Heme [2]) was “Active”.
`Fc1ccc(Cn2c(NC3CCNCC3)nc3ccccc32)cc1` [TECASTEMIZOLE] gave a pIC50 (Plasmodium falciparum [3]) of 5.35, a pIC50 (Plasmodium falciparum [6]) of 5.65 and a pIC50 (Plasmodium falciparum [10]) of 5.44.
